# Data published in ChEMBL document CHEMBL1155478, “Novel C-aryl glucoside SGLT2 inhibitors as potential antidiabetic agents: Pyridazinylmethylphenyl glucoside congeners” (Bioorg Med Chem Lett, 2010).
# pIC50: −log10 of the molar value.
# Assays:
# [1] = Elimination half life in Sprague-Dawley rat at 5 mg/kg, po; assay type: ADME, organism-based; set-up: dose 5 mg/kg, route oral; conditions: in vivo, read-out: beta t1/2 (converted)
# Method in brief: (§1)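 Male SD rats given a single oral dose of 5 mg/kg. Plasma sampled to obtain Cmax, time to Cmax and elimination half-life after oral dosing. Oral bioavailability (F) determined.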
# in vivo = conditions: Sprague-Dawley, rat, po, 5 mg/kg
# [2] = Oral bioavailability in Sprague-Dawley rat at 5 mg/kg; assay type: ADME, organism-based; conditions: in vivo; method in brief: as §1
# [3] = biological target: T1, Sodium/glucose cotransporter 2 (Homo sapiens, UniProt P31639); experiment: Inhibition of human SGLT2 expressed in CHO cells assessed as [14C]alpha-methyl-D-glucopyranoside uptake after 2 hrs by liquid scintillation counting; assay type: cell-based
# T1 sequence (P31639 whole entry): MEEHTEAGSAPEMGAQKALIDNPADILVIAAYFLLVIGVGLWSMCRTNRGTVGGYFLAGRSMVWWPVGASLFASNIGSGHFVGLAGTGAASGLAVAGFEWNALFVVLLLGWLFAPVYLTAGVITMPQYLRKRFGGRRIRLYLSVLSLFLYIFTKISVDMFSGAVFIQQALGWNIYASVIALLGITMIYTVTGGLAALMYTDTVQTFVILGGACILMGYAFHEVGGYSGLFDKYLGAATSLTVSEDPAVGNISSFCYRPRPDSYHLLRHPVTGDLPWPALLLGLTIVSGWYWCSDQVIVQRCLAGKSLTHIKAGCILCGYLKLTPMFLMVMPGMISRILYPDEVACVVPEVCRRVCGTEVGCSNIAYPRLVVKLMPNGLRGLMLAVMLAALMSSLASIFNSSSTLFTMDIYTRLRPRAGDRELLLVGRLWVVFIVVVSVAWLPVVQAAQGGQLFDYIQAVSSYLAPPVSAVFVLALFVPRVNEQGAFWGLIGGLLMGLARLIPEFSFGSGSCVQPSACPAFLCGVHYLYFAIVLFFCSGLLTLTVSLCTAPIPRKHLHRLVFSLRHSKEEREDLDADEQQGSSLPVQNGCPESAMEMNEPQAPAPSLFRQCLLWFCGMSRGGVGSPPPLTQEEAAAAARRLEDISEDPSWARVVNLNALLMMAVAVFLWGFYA
# Method in brief: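 CHO cells stably transfected with hSGLT2 (pcDNA3.1(+), G418-selected), seeded at 5 × 10⁴ cells/well and used 1 day later. Cells pre-incubated 10 min at 37 °C in Na⁺-free choline chloride buffer pH 7.4. Then incubated 2 h at 37 °C in NaCl uptake buffer with 1 mM unlabeled AMG plus ¹⁴C-AMG, with inhibitor or DMSO. Washed with 10 mM AMG buffer; radioactivity counted by liquid scintillation.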
# Rattus norvegicus [4] = experiment: Increase of urinary volume in normal Sprague-Dawley rat assessed […] at 10 mg/kg, po subsequently dosed orally with 50% aqueous glucose solution measured up to 24 hrs (RVB = 3.9 +/- 0.23 ml/200 mg body weight)
# Rattus norvegicus [5] = experiment: Increase of urinary volume in normal Sprague-Dawley rat at 10 mg/kg, po subsequently dosed orally with 50% aqueous glucose solution measured up to 24 hrs relative to control; assay type: functional, Urine
# [6] = Cmax in Sprague-Dawley rat at 5 mg/kg, po after 0.33 hrs; assay type: ADME, organism-based; set-up: dose 5 mg/kg, route oral; conditions: in vivo; method in brief: as §1
# Rattus norvegicus [7] = experiment: Increase of urinary glucose excretion in normal Sprague-Dawley rat at 10 mg/kg, po subsequently dosed orally with 50% aqueous glucose solution measured up to 24 hrs relative to control; assay type: functional, Urine
# Rattus norvegicus [8] = experiment: Increase of urinary glucose excretion in normal Sprague-Dawley rat assessed per 200 g of body weight at 10 mg/kg, po subsequently dosed orally with 50% aqueous glucose solution measured up to 24 hrs (RVB = […] mg/200 g of body weight); assay type: functional, Urine
Compound,half-life [1] [h],bioavailability [2] [%],pIC50 [3],also measured
CCOc1ccc(Cc2cc([C@@H]3O[C@H](CO)[C@@H](O)[C@H](O)[C@H]3O)ccc2Cl)cc1 [DAPAGLIFLOZIN],4,88.4,,Cmax at 0.67 h (in vivo): 2500 ng/mL
COc1cccc(-c2ccc(Cc3cc([C@@H]4O[C@H](CO)[C@@H](O)[C@H](O)[C@H]4O)ccc3Cl)nn2)c1,,,6.45,
CC(C)Oc1ccc(Cc2cc([C@@H]3O[C@H](CO)[C@@H](O)[C@H](O)[C@H]3O)ccc2Cl)nn1,,,6.96,

# Continued, in another order:
half-life [1] [h],bioavailability [2] [%],pIC50 [3],Compound,also measured
1.94,26.1,,CSc1ccc(Cc2cc([C@@H]3O[C@H](CO)[C@@H](O)[C@H](O)[C@H]3O)ccc2Cl)nn1,Activity (Rattus norvegicus [4]): 5.07 mL; fold change (FC) (Rattus norvegicus [5]): 1.3; Cmax [6]: 310 ng/mL; fold change (FC) (Rattus norvegicus [7]): 180; Activity (Rattus norvegicus [8]): 344 mg
,,< 5.00,Cc1nnc(Cc2cc([C@@H]3O[C@H](CO)[C@@H](O)[C@H](O)[C@H]3O)ccc2Cl)c2ccccc12,
